{"source": "ChEMBL document CHEMBL4339193", "about": "“Phenotypic Screening-Based Identification of 3,4-Disubstituted Piperidine Derivatives as Macrophage M2 Polarization Modulators: An Opportunity for Treating Multiple Sclerosis” (J Med Chem, 2019)", "key": {"RAW264.7 [1]": {"test_system": "RAW264.7", "test": "Modulation of M2 polarization in mouse RAW264.7 cells assessed as up regulation of CCR7 mRNA expression at 300 nM measured after 24 hrs by qRT-PCR analysis", "type": "functional, cell-based"}, "RAW264.7 [2]": {"test_system": "RAW264.7", "test": "Modulation of M2 polarization in mouse RAW264.7 cells assessed as up regulation of MRC1 mRNA expression at 300 nM measured after 24 hrs by qRT-PCR analysis", "type": "functional, cell-based"}, "[3]": {"test": "AUC (0 to infinity) in Sprague-Dawley rat at 50 mg/kg, po administered as single dose via gavage by LC/MS analysis", "type": "ADME, organism-based", "design": "dose 50 mg/kg, time infinity, route oral", "details": "in vivo", "in_short": "(§1)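 Single dose in rats; venous blood (100 µL) drawn at 0, 0.5, 1, 2, 4, 8 and 12 h, plasma separated by centrifugation and held at -20 °C. Compound measured by LC/MS; Cmax, Tmax, t1/2 and AUC derived from the concentration–time data.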"}, "[4]": {"test": "Toxicity in ICR mouse assessed as adverse effect at 400 mg/kg, ig administered daily for 14 days", "type": "organism-based", "details": "in vivo, po, 336 h", "in_short": "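Repeated-dose study in healthy mice over 14 days. Read-outs were body weight change, serum parameters, and organ-to-body and organ-to-brain weight ratios.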"}, "Mus musculus [5]": {"test_system": "Mus musculus", "test": "(§2) Inhibition of M1 polarization in C57BL/6J mouse model of MOG (35 to 55 residues)/pertussis toxin/complete Freund's adjuvant-induced experimental allergic encephalomyelitis assessed as CD86 level in spleen at 200 mg/kg, ig administered daily starting from 7 days post-immunization measured after 13 to 19 days post-immunization by flow cytometry analysis (reference value: 11.8%)", "type": "functional", "design": "scale not given: the % may be the effect or the level left", "in_short": "(§3)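 MOG35-55/CFA EAE mice were dosed daily in saline from day 7 and sampled between days 13 and 19. Cells came from spleen and dLN by mechanical dissociation and from CNS by collagenase IV/Percoll. They were stained for F4/80 with CD206 (M2) or CD86 (M1), and each was read by flow cytometry as a percentage of total F4/80+ macrophages.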"}, "[6]": {"test": "Cmax in Sprague-Dawley rat at 50 mg/kg, po administered as single dose via gavage by LC/MS analysis", "type": "ADME, organism-based", "design": "dose 50 mg/kg, route oral", "details": "in vivo", "in_short": "as §1"}, "RAW264.7 [7]": {"test_system": "RAW264.7", "test": "Modulation of M2 polarization in mouse RAW264.7 cells assessed as up regulation of IL13RA1 mRNA expression at 300 nM measured after 24 hrs by qRT-PCR analysis", "type": "functional, cell-based"}, "BMDM [8]": {"test_system": "BMDM", "test": "Modulation of M2 polarization in C57BL/6J mouse BMDM cells assessed as up regulation of Arg1 expression at 300 nM measured after 4 to 24 hrs by Western blot analysis", "type": "functional, cell-based", "in_short": "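BMDMs lysed in pH 7.6 buffer with 1% Triton X-100, phosphatase inhibitor and 1 mM PMSF. Proteins separated by SDS-PAGE, blotted to PVDF and probed with anti-Arg-1, anti-Ym1 or anti-TNF-α, then ECL detection; GAPDH as loading control.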"}, "[9]": {"test": "Tmax in Sprague-Dawley rat at 50 mg/kg, po administered as single dose via gavage by LC/MS analysis", "type": "ADME, organism-based", "details": "in vivo", "in_short": "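Single dose given to rats. Venous blood (100 µL) drawn at 0, 0.5, 1, 2, 4, 8 and 12 h. Plasma separated by centrifugation and stored at -20 °C, then compound measured by LC/MS. Cmax, Tmax, t1/2 and AUC derived from the concentration-time data.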"}, "[10]": {"test": "Cmax in Sprague-Dawley rat at 10 mg/kg, iv administered as single dose by LC/MS analysis", "type": "ADME, organism-based", "design": "dose 10 mg/kg, route intravenous", "details": "in vivo", "in_short": "as §1"}, "Mus musculus [11]": {"test_system": "Mus musculus", "test": "(§4) Antiinflammatory activity in C57BL/6J mouse model of MOG (35 to 55 residues)/pertussis toxin/complete Freund's adjuvant-induced experimental allergic encephalomyelitis assessed as effect on dendritic cell population in CNS by measuring change in CD11c level at 200 mg/kg, ig administered daily starting from 7 days post-immunization measured after 13 to 19 days post-immunization by flow cytometry analysis", "type": "functional, organism-based", "in_short": "(§5)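 MOG35-55/CFA EAE mice were dosed daily in saline from day 7 and sampled between days 13 and 19. Spleens and dLNs were mechanically dissociated to single cells. CNS cells came from collagenase IV digestion and a 70%/30% Percoll gradient. Cells were surface-stained with fluorochrome antibodies, including CD4, CD11b, CD11c and MHC-II, and analysed by flow cytometry.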"}, "Mus musculus [12]": {"test_system": "Mus musculus", "test": "Antiinflammatory activity in C57BL/6J mouse model of MOG (35 to 55 residues)/pertussis toxin/complete Freund's adjuvant-induced experimental allergic encephalomyelitis assessed as reduction in infiltration in spinal cord at 200 mg/kg, ig administered daily starting from 7 days post-immunization measured after 14 days post-immunization by LFB staining based microscopic analysis", "type": "functional, organism-based", "in_short": "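EAE mice dosed daily in saline from day 7 were perfused with PBS and fixed in 4% PFA on day 14; spinal cords were taken. For LFB, frozen OCT sections sat 3 h in 0.1% Luxol Fast Blue at 56-60°C, were differentiated in 0.05% lithium carbonate for 10-12 s, cleared in 70% ethanol, dehydrated and mounted. For H&E, paraffin sections were stained to assess inflammation.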"}, "[13]": {"test": "Half life in Sprague-Dawley rat at 50 mg/kg, po administered as single dose via gavage by LC/MS analysis", "type": "ADME, organism-based", "details": "in vivo", "in_short": "as §1"}, "BMDM [14]": {"test_system": "BMDM", "test": "Inhibition of LPS-induced M1 polarization in C57BL/6J mouse BMDM cells assessed as down regulation of Inos mRNA expression at 300 nM measured after 24 hrs by qRT-PCR analysis", "type": "functional, cell-based", "in_short": "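BMDMs pre-incubated 24 h with 50 ng/ml LPS to induce M1, then treated 24 h with 300 nM compound. Total RNA extracted with Trizol; Mcp1, Inos and Cd86 mRNA measured by qRT-PCR. Mean ± SEM.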"}, "BMDM [15]": {"test_system": "BMDM", "test": "Modulation of M2 polarization in C57BL/6J mouse BMDM cells assessed as up regulation of Mrc1 mRNA expression at 300 nM measured after 24 hrs by qRT-PCR analysis", "type": "functional, cell-based", "in_short": "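BMDMs treated 24 h with 300 nM compound at 37 °C, 5% CO2. Trizol RNA extraction, then qRT-PCR for Arg1, Mrc1 and Fizz1 mRNA. Mean ± SEM.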"}, "[16]": {"test": "Tmax in Sprague-Dawley rat at 10 mg/kg, iv administered as single dose by LC/MS analysis", "type": "ADME, organism-based", "details": "in vivo", "in_short": "as §1"}, "Mus musculus [17]": {"test_system": "Mus musculus", "test": "as §4, with “Treg” for “dendritic”, “draining lymph nodes” for “CNS”, “CD4” for “CD11c”", "type": "functional, organism-based", "in_short": "as §5"}, "[18]": {"test": "Half life in Sprague-Dawley rat at 10 mg/kg, iv administered as single dose by LC/MS analysis", "type": "ADME, organism-based", "details": "in vivo", "in_short": "as §1"}, "Mus musculus [19]": {"test_system": "Mus musculus", "test": "as §2, with “draining lymph nodes” for “spleen”, “18.4%)” for “11.8%)”", "type": "functional", "design": "scale not given: the % may be the effect or the level left", "in_short": "as §3"}, "Mus musculus [20]": {"test_system": "Mus musculus", "test": "as §4, with “TH1” for “effect on dendritic”, “spinal cord” for “CNS”, “IFNgamma” for “change in CD11c”, “14” for “13”, “21” for “19”, “analysis (reference value: 22.3%)” for “analysis”", "type": "functional", "in_short": "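EAE induced with MOG35-55 (2 mg/ml in PBS) emulsified in CFA containing 4 mg/ml heat-killed M. tuberculosis H37Ra, injected s.c. into the neck and both hindlegs. Drug in saline daily from day 7. Between days 13 and 19, CNS mononuclear cells were taken by collagenase IV digestion and a 70%/30% Percoll gradient. Cells were restimulated 5 h with brefeldin A 2 µg/ml, PMA 0.1 µg/ml and ionomycin 0.5 µg/ml, stained for surface CD4, fixed and permeabilised, then stained intracellularly for IFN-γ/IL-17A. Analysed by flow cytometry; n=4 mice per group.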"}}, "note": "The source made the active and inactive calls. No cut-off for these calls is given here."}
{"smiles": "Cl.Cn1ncc(Cl)c1-c1ccc(C(=O)N[C@@H]2CNCC[C@H]2c2cccc(F)c2)cc1", "values": [{"measurement": "Activity", "setting": "RAW264.7 [1]", "value": "Active"}, {"measurement": "Activity", "setting": "RAW264.7 [2]", "value": "Active"}, {"measurement": "AUC(0-inf)", "setting": "[3]", "value": 4740, "unit": "ng·h/mL"}, {"measurement": "Activity", "setting": "[4]", "value": "Non-Toxic"}, {"measurement": "Activity", "setting": "Mus musculus [5]", "value": 6.9, "unit": "%"}, {"measurement": "Cmax", "setting": "[6]", "value": 313, "unit": "ng/mL"}, {"measurement": "Activity", "setting": "RAW264.7 [7]", "value": "Active"}, {"measurement": "Activity", "setting": "BMDM [8]", "value": "Active"}, {"measurement": "Tmax", "setting": "[9]", "value": 3.25, "unit": "h"}, {"measurement": "Cmax", "setting": "[10]", "value": 1000, "unit": "ng/mL"}, {"measurement": "Activity", "setting": "Mus musculus [11]", "value": "inactive"}, {"measurement": "Activity", "setting": "Mus musculus [12]", "value": "Active"}, {"measurement": "half-life", "setting": "[13]", "value": 7.77, "unit": "h"}, {"measurement": "inhibition", "setting": "BMDM [14]", "value": "Active"}, {"measurement": "Activity", "setting": "BMDM [15]", "value": "Active"}, {"measurement": "Tmax", "setting": "[16]", "value": 4.98, "unit": "min"}, {"measurement": "Activity", "setting": "Mus musculus [17]", "value": "inactive"}, {"measurement": "half-life", "setting": "[18]", "value": 6.3, "unit": "h"}, {"measurement": "Activity", "setting": "Mus musculus [19]", "value": 11.5, "unit": "%"}, {"measurement": "Activity", "setting": "Mus musculus [20]", "value": 11.4, "unit": "%"}]}
